Source: publication PMC6044579 (ACS Omega, 2017)
Read-outs that look alike come from different tables or passages of the source.

Key:
[1] = Fluorescence spectra and quantum yield; type: physicochemical; conditions: for ε × Φ, fluorescent brightness / λem – λabs, Stokes shift / λem, emission wavelength / λex, best excitation wavelength: ethanol as the solvent; for Φ, quantum yield: ethanol, rhodamine as the reference
In short: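 Emission spectra recorded with xenon lamp excitation in 1.0 cm quartz cells at room temperature, excitation and emission slits 5.0 nm. Ethanolic compound solution (25 μg mL–1 before dilution) diluted in a 10 mL flask with buffer solutions, pH set with dilute HCl or NaOH, then equilibrated 2 min. Quantum yield in anhydrous ethanol from integrated emission relative to rhodamine 6G standard (5.0 μg mL–1 in anhydrous ethanol).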

[2] = UV-vis absorption spectra; type: physicochemical; conditions: ethanol as the solvent
In short: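 Absorption spectra taken in 1.0 cm quartz cells in anhydrous ethanol at room temperature. Ethanolic compound solution (25 μg mL–1 before dilution) made up in a 10 mL volumetric flask and equilibrated 2 min before measurement.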

A549 = test: MTT assay, A549 cancerous alveolar epithelial cells; type: cell-based, human; conditions: read-out: anticancer activity (IC50) A549
In short: (§1)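 ATCC-sourced human cells kept at 37 °C, 5% CO2, humidified air. Cells treated with test compound at various concentrations for 96 h; DMSO as control, cisplatin as positive control. MTT (0.4 mg mL–1) added for a further 4 h, medium aspirated, formazan dissolved in DMSO, absorbance read at 490 nm. IC50 taken as the concentration giving 50% growth inhibition.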

HepG2 = test: MTT assay, HepG2 liver carcinoma cells; type: cell-based, human
In short: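 HepG2 cells from ATCC, kept at 37 °C, 5% CO2, humidified air. Cells were exposed to the test compound at various concentrations, with DMSO as control, for 96 h. MTT (0.4 mg mL–1) was then added for 4 h. Medium was aspirated, formazan dissolved in DMSO, and absorbance read at 490 nm. IC50 was taken as the concentration giving 50% growth inhibition.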

MRC-5 = test: MTT assay, MRC-5 diploid fibroblasts; type: cell-based, human; conditions: read-out: anticancer activity (IC50) MRC-5
In short: as §1

HT29 = test: MTT assay, HT29 colorectal cancer cells; type: cell-based, human; conditions: read-out: anticancer activity (IC50) HT29
In short: as §1

SGC7901 = test: MTT assay, SGC7901 gastric carcinoma cells; type: cell-based, human; conditions: read-out: anticancer activity (IC50) SGC7901
In short: as §1

[3] = test system: HepG2 liver carcinoma cells; test: Clonogenic assay for long-term anticancer activity; type: cell-based, human; conditions: HepG2, 18 h exposure, colonies counted after 10 days
In short: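 HepG2 cells seeded at 2 × 10^5 per well and attached overnight, then exposed 18 h to test compound at 0.01, 0.1, 1 or 10 μM, with vehicle alone as control. Replated at 700 cells/well in triplicate and grown 10 days at 37 °C, 5% CO2. Washed in ice-cold PBS, fixed in cold methanol 20 min, stained with 0.5% methylene blue 30 min; colonies of >50 cells counted. IC50 estimated from mean treated/untreated colony ratio.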

Cyclic voltammetry = type: physicochemical; conditions: anhydrous ethanol, 1.0 × 10^–4 M, Fc/Fc^+ internal standard
In short: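 Three-electrode cell: Pt foil working electrode, Pt wire counter electrode, Ag/AgCl reference. Fc/Fc+ couple served as internal standard.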

[4] = Homo sapiens, HepG2, 96 h, read-out: anticancer activity (IC50) HepG2, MTT assay, liver carcinoma cells, 96 h incubation
[5] = read-out: anticancer activity (IC50) HepG2, MTT assay, liver carcinoma cells, 96 h incubation

Structure (SMILES) | ε × Φ, fluorescent brightness [1] [mL mg^–1 cm^–1] | λem – λabs, Stokes shift [1] [nm] | λem, emission wavelength [1] [nm] | λex, best excitation wavelength [1] [nm] | Φ, quantum yield [1] | ε, absorption coefficient [2] [mL mg^–1 cm^–1] | λabs, maximal absorption wavelength [2] [nm] | IC50 (A549; Homo sapiens, A549, 96 h) [µM] | IC50 (HepG2; [4]) [µM] | IC50 (HT29; Homo sapiens, HT-29, 96 h) [µM] | IC50 (SGC7901; Homo sapiens, SGC-7901, 96 h) [µM] | IC50, colony-forming ratio [3] [µM] | first onset of reduction (Cyclic voltammetry) [V] | reversible reduction wave (Cyclic voltammetry) [V] | IC50 (HepG2; [5]) [µM] | IC50 (MRC-5; Homo sapiens, MRC5, 96 h) [µM] | IC50 (A549; MTT assay, cancerous alveolar epithelial cells, 96 h incubation) [µM] | IC50 (MRC-5; MTT assay, diploid fibroblasts (normal cells), 96 h incubation) [µM] | IC50 (HT29; MTT assay, colorectal cancer cells, 96 h incubation) [µM] | IC50 (SGC7901; MTT assay, gastric carcinoma cells, 96 h incubation) [µM]
N.N.[Cl][Pt][Cl] [DDP, Cisplatin, reference compound] | – | – | – | – | – | – | – | – | – | – | – | – | – | – | 3 | – | 8.4 | 8.2 | 14.3 | 2.3
COc1ccc(C(=O)C2=C3NCCCCN3C3Oc4ccc(Cl)cc4C(=O)C3=C2)cc1 (centres unmarked) [3fd, 10-Chloro-6-(4-methoxybenzoyl)-1,2,3,4,5,13a-hexahydro-8H-chromeno[3′,2′:5,6]pyrido-[1,2-a][1,3]diazepin-8-one] | 53.75 | 83.0 | 526.0 | 470.0 | 0.663 | 81.07 | 443.0 | 33.5 | 11.2 | 26.8 | 14.8 | 5.99 | −1.04 | −1.19 | – | 33.1 | – | – | – | –
COc1ccc(C(=O)C2=C3NCCCCN3C3Oc4ccc(F)cc4C(=O)C3=C2)cc1 (centres unmarked) [3fc, 10-Fluoro-6-(4-methoxybenzoyl)-1,2,3,4,5,13a-hexahydro-8H-chromeno[3′,2′:5,6]pyrido-[1,2-a][1,3]diazepin-8-one] | 74.72 | 83.5 | 525.5 | 461.0 | 0.671 | 111.53 | 442.0 | 39.6 | 18.9 | 29.8 | 26.7 | – | – | – | – | 48 | – | – | – | –

Continued, in another order:

ε × Φ, fluorescent brightness [1] [mL mg^–1 cm^–1] | λem – λabs, Stokes shift [1] [nm] | λem, emission wavelength [1] [nm] | λex, best excitation wavelength [1] [nm] | Φ, quantum yield [1] | ε, absorption coefficient [2] [mL mg^–1 cm^–1] | λabs, maximal absorption wavelength [2] [nm] | IC50 (A549; Homo sapiens, A549, 96 h) [µM] | IC50 (HepG2; [4]) [µM] | IC50 (HT29; Homo sapiens, HT-29, 96 h) [µM] | IC50 (SGC7901; Homo sapiens, SGC-7901, 96 h) [µM] | IC50, colony-forming ratio [3] [µM] | first onset of reduction (Cyclic voltammetry) [V] | reversible reduction wave (Cyclic voltammetry) [V] | Structure (SMILES) | IC50 (HepG2; [5]) [µM] | IC50 (MRC-5; Homo sapiens, MRC5, 96 h) [µM] | IC50 (A549; MTT assay, cancerous alveolar epithelial cells, 96 h incubation) [µM] | IC50 (MRC-5; MTT assay, diploid fibroblasts (normal cells), 96 h incubation) [µM] | IC50 (HT29; MTT assay, colorectal cancer cells, 96 h incubation) [µM] | IC50 (SGC7901; MTT assay, gastric carcinoma cells, 96 h incubation) [µM]
37.33 | 82.5 | 526.0 | 470.0 | 0.329 | 113.48 | 443.5 | 27.5 | < 10 | 13.3 | 13.5 | – | – | – | COc1ccc(C(=O)C2=C3NCCCCN3C3Oc4ccc(Br)cc4C(=O)C3=C2)cc1 (centres unmarked) [3fe, 10-Bromo-6-(4-methoxybenzoyl)-1,2,3,4,5,13a-hexahydro-8H-chromeno[3′,2′:5,6]pyrido-[1,2-a][1,3]diazepin-8-one] | 9.5 | 34.8 | – | – | – | –
10.08 | 79.0 | 520.5 | 466.0 | 0.428 | 23.56 | 441.5 | 27.5 | 15.4 | 18.8 | 17.8 | – | – | – | COc1ccc(C(=O)C2=C3NCCCN3C3Oc4ccc(Br)cc4C(=O)C3=C2)cc1 (centres unmarked) [3ae, 9-Bromo-5-(4-methoxybenzoyl)-2,3,4,12a-tetrahydro-1H,7H-chromeno[3′,2′:5,6]pyrido-[1,2-a]pyrimidin-7-one] | – | 31.3 | – | – | – | –
23.23 | 80.0 | 520.0 | 449.0 | 0.464 | 50.07 | 440.0 | 34.3 | 30.9 | 26.9 | 18.7 | – | – | – | COc1ccc(C(=O)C2=C3NCCCN3C3Oc4ccc(Cl)cc4C(=O)C3=C2)cc1 (centres unmarked) [3ad, 9-Chloro-5-(4-methoxybenzoyl)-2,3,4,12a-tetrahydro-1H,7H-chromeno[3′,2′:5,6]pyrido-[1,2-a]pyrimidin-7-one] | – | 34.9 | – | – | – | –
– | 79.0 | 519.5 | 464.0 | 0.476 | – | 440.5 | > 100 | > 100 | – | > 100 | – | – | – | COc1ccc(C(=O)C2=C3NCCCN3C3Oc4ccc(F)cc4C(=O)C3=C2)cc1 (centres unmarked) [3ac, 9-Fluoro-5-(4-methoxybenzoyl)-2,3,4,12a-tetrahydro-1H,7H-chromeno[3′,2′:5,6]pyrido-[1,2-a]pyrimidin-7-one] | – | – | – | – | – | –
